The record followed here is ChEMBL document CHEMBL1828601, “Small molecule peptidomimetic inhibitors of importin α/β mediated nuclear transport” (Bioorg Med Chem, 2010).

The source made the active and inactive calls. The rule behind the calls is not given here.

In one experiment the test system is FGM. The experiment can be described thus: Inhibition of importin alpha/beta-mediated nuclear transportation of Alexa555-GST-M9 in human FGM cell nucleus at 500 uM after 30 mins by fluorescence microscopy. It counts as cell-based. An outline of the steps: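 Transportin-dependent import measured the same way in permeabilized FGM cells, with 0.5 μM Alexa555-GST-M9 cargo in place of BSA-NLS. Conditions: 3 mg/ml HeLa cytosol, ATP-regenerating system, 0.2 mM GTP, 1% DMSO, 30 min at 30°C. Positive control was 1 mg/ml WGA. Nuclear cargo fluorescence quantified per nucleus by automated imaging.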
Take `NCCCCNC(=O)[C@@H]1CN(C(=O)[C@@H](N)CCc2ccccc2)C[C@H]1C(=O)NCCc1ccc2ccccc2c1`: the inhibition entry was “inactive”.
The same measure, in the same setting: the value for `N[C@@H](CCc1ccccc1)C(=O)Nc1ccc(C(=O)N[C@@H](CCc2ccccc2)C(=O)O)cc1OCc1ccc(Cl)cc1` was “Active”; that for `C[C@H](N)C(=O)N1C[C@@H](C(=O)NCCCCN)[C@H](C(=O)NCCc2ccc3ccccc3c2)C1` was “inactive”.
As to `CC[C@H](C)[C@H](NC(=O)c1ccc(NC(=O)[C@@H](N)Cc2ccc3ccccc3c2)c(OCc2c[nH]cn2)c1)C(=O)O`, the inhibition result was “Active”.
Still for that read-out and setting: the same measure for `N[C@@H](CCc1ccc(Cl)cc1)C(=O)N1C[C@@H](C(=O)NCCc2c[nH]cn2)[C@H](C(=O)NCCc2c[nH]c3ccccc23)C1`: “inactive”; for `NCCCCNC(=O)[C@@H]1CN(C(=O)[C@@H](N)Cc2c[nH]c3ccccc23)C[C@H]1C(=O)NCCc1ccc2ccccc2c1`: “Active”; for `CC(C)C[C@H](N)C(=O)N1C[C@@H](C(=O)NCCCCN)[C@H](C(=O)NCCc2ccc3ccccc3c2)C1`: “inactive”.
On the same count and under the same terms, the same measure for `CC(C)[C@H](N)C(=O)N1C[C@@H](C(=O)NCCCCN)[C@H](C(=O)NCCc2ccc3ccccc3c2)C1`: “inactive”; for `CC[C@H](C)[C@H](NC(=O)c1ccc(NC(=O)[C@@H](N)CC(N)=O)c(OCc2c[nH]cn2)c1)C(=O)O`: “inactive”; for `C[C@@H](O)[C@H](N)C(=O)N1C[C@@H](C(=O)NCCCCN)[C@H](C(=O)NCCc2ccc3ccccc3c2)C1`: “inactive”.
On the same count and under the same terms, the value for `C[C@@H](O)[C@H](N)C(=O)Nc1ccc(C(=O)N[C@@H](CCc2ccccc2)C(=O)O)cc1OCc1ccc(Cl)cc1` was “inactive”.
For the molecule `N[C@@H](Cc1ccc(Cl)cc1)C(=O)N1C[C@@H](C(=O)NCCc2c[nH]cn2)[C@H](C(=O)NCCc2c[nH]c3ccccc23)C1`, the inhibition result is “Active”.
Still for that read-out and setting: the same measure for `CC[C@@H](C)[C@H](N)C(=O)Nc1ccc(C(=O)N[C@H](C(=O)O)[C@@H](C)CC)cc1OCc1c[nH]cn1`: “inactive”; for `N[C@@H](Cc1c[nH]cn1)C(=O)Nc1ccc(C(=O)N[C@@H](CCc2ccccc2)C(=O)O)cc1OCc1ccc(Cl)cc1`: “inactive”.
Still for that read-out and setting: the same measure for `N[C@@H](CCc1ccccc1)C(=O)N1C[C@@H](C(=O)NCCc2c[nH]cn2)[C@H](C(=O)NCCc2c[nH]c3ccccc23)C1`: “Active”; for `NCCCCNC(=O)[C@@H]1CN(C(=O)[C@@H](N)CC(=O)O)C[C@H]1C(=O)NCCc1ccc2ccccc2c1`: “inactive”.
The same measure, in the same setting: the same measure for `NCCCCNC(=O)[C@@H]1CN(C(=O)[C@@H](N)Cc2ccc3ccccc3c2)C[C@H]1C(=O)NCCc1ccc2ccccc2c1`: “inactive”; for `NCCCCNC(=O)[C@@H]1CN(C(=O)[C@@H](N)Cc2cnc[nH]2)C[C@H]1C(=O)NCCc1ccc2ccccc2c1`: “inactive”; for `NCCCC[C@H](N)C(=O)Nc1ccc(C(=O)N[C@@H](CCc2ccccc2)C(=O)O)cc1OCc1ccc(Cl)cc1`: “inactive”.
As for `N[C@@H](Cc1cnc[nH]1)C(=O)N1C[C@@H](C(=O)NCCc2c[nH]cn2)[C@H](C(=O)NCCc2c[nH]c3ccccc23)C1`, the inhibition entry was “inactive”.
`CC[C@H](C)[C@H](NC(=O)c1ccc(NC(=O)[C@@H](N)Cc2ccccc2)c(OCc2c[nH]cn2)c1)C(=O)O`: the inhibition result is “inactive”.
Turning to `CC(C)[C@H](N)C(=O)N1C[C@@H](C(=O)NCCc2c[nH]cn2)[C@H](C(=O)NCCc2c[nH]c3ccccc23)C1`, the inhibition entry was “inactive”.
The same measure, in the same setting: the same measure for `N[C@@H](Cc1ccc2ccccc2c1)C(=O)N1C[C@@H](C(=O)NCCc2c[nH]cn2)[C@H](C(=O)NCCc2c[nH]c3ccccc23)C1`: “Active”; for `CSCC[C@H](N)C(=O)N1C[C@@H](C(=O)NCCc2c[nH]cn2)[C@H](C(=O)NCCc2c[nH]c3ccccc23)C1`: “inactive”.

The subject of the next experiment is FGM. The experiment can be described thus: Inhibition of importin alpha/beta-mediated nuclear transportation of Alexa555-BSA-NLS in human FGM cell nucleus at 500 uM after 30 mins by fluorescence microscopy. It counts as cell-based.
Take `NCCCCNC(=O)[C@@H]1CN(C(=O)[C@@H](N)CCc2ccccc2)C[C@H]1C(=O)NCCc1ccc2ccccc2c1`: the inhibition result was “inactive”.
Turning to `N[C@@H](CCc1ccccc1)C(=O)Nc1ccc(C(=O)N[C@@H](CCc2ccccc2)C(=O)O)cc1OCc1ccc(Cl)cc1`, the inhibition result is “Active”.
Turning to `C[C@H](N)C(=O)N1C[C@@H](C(=O)NCCCCN)[C@H](C(=O)NCCc2ccc3ccccc3c2)C1`, the inhibition entry is “inactive”.
The same measure, in the same setting: the value for `CC[C@H](C)[C@H](NC(=O)c1ccc(NC(=O)[C@@H](N)Cc2ccc3ccccc3c2)c(OCc2c[nH]cn2)c1)C(=O)O` was “Active”; that for `N[C@@H](CCc1ccc(Cl)cc1)C(=O)N1C[C@@H](C(=O)NCCc2c[nH]cn2)[C@H](C(=O)NCCc2c[nH]c3ccccc23)C1` was “inactive”; that for `NCCCCNC(=O)[C@@H]1CN(C(=O)[C@@H](N)Cc2c[nH]c3ccccc23)C[C@H]1C(=O)NCCc1ccc2ccccc2c1` was “Active”.
On to `CC(C)C[C@H](N)C(=O)N1C[C@@H](C(=O)NCCCCN)[C@H](C(=O)NCCc2ccc3ccccc3c2)C1`, for which the inhibition entry is “inactive”.
The same measure, in the same setting: the value for `CC(C)[C@H](N)C(=O)N1C[C@@H](C(=O)NCCCCN)[C@H](C(=O)NCCc2ccc3ccccc3c2)C1` was “inactive”; that for `CC[C@H](C)[C@H](NC(=O)c1ccc(NC(=O)[C@@H](N)CC(N)=O)c(OCc2c[nH]cn2)c1)C(=O)O` was “inactive”.
The same measure, in the same setting: the value for `C[C@@H](O)[C@H](N)C(=O)N1C[C@@H](C(=O)NCCCCN)[C@H](C(=O)NCCc2ccc3ccccc3c2)C1` was “inactive”; that for `C[C@@H](O)[C@H](N)C(=O)Nc1ccc(C(=O)N[C@@H](CCc2ccccc2)C(=O)O)cc1OCc1ccc(Cl)cc1` was “inactive”.
Same read-out and setting: the same measure for `N[C@@H](Cc1ccc(Cl)cc1)C(=O)N1C[C@@H](C(=O)NCCc2c[nH]cn2)[C@H](C(=O)NCCc2c[nH]c3ccccc23)C1`: “Active”.
For `CC[C@@H](C)[C@H](N)C(=O)Nc1ccc(C(=O)N[C@H](C(=O)O)[C@@H](C)CC)cc1OCc1c[nH]cn1`, the inhibition result was “inactive”.
Still for that read-out and setting: the same measure for `N[C@@H](Cc1c[nH]cn1)C(=O)Nc1ccc(C(=O)N[C@@H](CCc2ccccc2)C(=O)O)cc1OCc1ccc(Cl)cc1`: “inactive”.
The same measure, in the same setting: the same measure for `N[C@@H](CCc1ccccc1)C(=O)N1C[C@@H](C(=O)NCCc2c[nH]cn2)[C@H](C(=O)NCCc2c[nH]c3ccccc23)C1`: “Active”; for `NCCCCNC(=O)[C@@H]1CN(C(=O)[C@@H](N)CC(=O)O)C[C@H]1C(=O)NCCc1ccc2ccccc2c1`: “inactive”.
Still for that read-out and setting: the value for `NCCCCNC(=O)[C@@H]1CN(C(=O)[C@@H](N)Cc2ccc3ccccc3c2)C[C@H]1C(=O)NCCc1ccc2ccccc2c1` was “inactive”; that for `NCCCCNC(=O)[C@@H]1CN(C(=O)[C@@H](N)Cc2cnc[nH]2)C[C@H]1C(=O)NCCc1ccc2ccccc2c1` was “inactive”.
`NCCCC[C@H](N)C(=O)Nc1ccc(C(=O)N[C@@H](CCc2ccccc2)C(=O)O)cc1OCc1ccc(Cl)cc1`: the inhibition result was “inactive”.
For the molecule `N[C@@H](Cc1cnc[nH]1)C(=O)N1C[C@@H](C(=O)NCCc2c[nH]cn2)[C@H](C(=O)NCCc2c[nH]c3ccccc23)C1`, the inhibition result was “inactive”.
The same measure, in the same setting: the same measure for `CC[C@H](C)[C@H](NC(=O)c1ccc(NC(=O)[C@@H](N)Cc2ccccc2)c(OCc2c[nH]cn2)c1)C(=O)O`: “inactive”; for `CC(C)[C@H](N)C(=O)N1C[C@@H](C(=O)NCCc2c[nH]cn2)[C@H](C(=O)NCCc2c[nH]c3ccccc23)C1`: “inactive”.
Regarding `N[C@@H](Cc1ccc2ccccc2c1)C(=O)N1C[C@@H](C(=O)NCCc2c[nH]cn2)[C@H](C(=O)NCCc2c[nH]c3ccccc23)C1`, the inhibition entry is “Active”.
On the same count and under the same terms, the same measure for `CSCC[C@H](N)C(=O)N1C[C@@H](C(=O)NCCc2c[nH]cn2)[C@H](C(=O)NCCc2c[nH]c3ccccc23)C1`: “inactive”.
